A short description of data set [1]: Inhibition of recombinant Trypanosoma brucei N-terminal His6-tagged AdoMetDC/prozyme hetrodimer expressed in Escherichia coli BL21/DE3 cells at pH 7.2 by RapidFire-MS-based enzyme activity assay.
Data set [2] has as its system Trypanosoma brucei brucei. Briefly: Antitrypanosomal activity against blood stream form Trypanosoma brucei brucei Lister 427 at 100 uM after 48 hrs by CellTiter-Glo assay. The class given is functional. The method, boiled down:
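Bloodstream-form parasites grown in HMI-19 with fetal bovine serum, exposed 48 h to a 3-fold serial dilution (0.0038–25 μM or 0.015–100 μM final; 0.1% DMSO vehicle). Cell density read by ATP bioluminescence (CellTiter-Glo). Triplicate; EC50 from normalized response vs log concentration fit, bottom fixed at 0, Hill slope fixed at –8 when curve steepness gave ambiguous fit. Percent inhibition given at top concentration when <50%.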
(In ATP-based viability assays light output follows the ATP content of the culture.)

Data set [3] deals with T1, S-adenosylmethionine decarboxylase proenzyme (Homo sapiens, UniProt P17707).
T1 sequence (P17707 whole entry): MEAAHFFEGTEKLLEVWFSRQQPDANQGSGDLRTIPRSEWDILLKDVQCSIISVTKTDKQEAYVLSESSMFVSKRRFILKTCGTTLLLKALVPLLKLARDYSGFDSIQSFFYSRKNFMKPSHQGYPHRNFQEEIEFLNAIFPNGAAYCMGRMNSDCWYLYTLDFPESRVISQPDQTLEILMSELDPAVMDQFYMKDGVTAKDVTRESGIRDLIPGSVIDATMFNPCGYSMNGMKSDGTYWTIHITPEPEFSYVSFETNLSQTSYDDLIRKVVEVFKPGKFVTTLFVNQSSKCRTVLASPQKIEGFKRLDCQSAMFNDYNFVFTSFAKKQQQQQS
Kind of data set: Inhibition of recombinant human N-terminal His6-tagged AdoMetDC expressed in Escherichia coli BL21/DE3 cells at pH 7.2 by RapidFire-MS-based enzyme activity assay.

The subject of data set [4] is Trypanosoma brucei. Briefly: Reversible inhibition of recombinant Trypanosoma brucei N-terminal His6-tagged AdoMetDC/prozyme hetrodimer expressed in Escherichia coli BL21/DE3 cells using S-adenosyl-L-methionine as substrate preincubated for 30 mins followed by 100 fold dilution and substrate addition measured every 5 mins by RapidFire-mass spectrometry.
The subject of data set [5] is Liver. Briefly: Metabolic stability in mixed gender human pooled liver microsomes at 1 uM in presence of NADPH measured up to 30 mins by LC-MS/MS method. The class given is ADME, microsome. To be noted: 0.5 h.
The test system of data set [6] is human MDR1 (P-gp). Briefly: Apparent permeability from basolateral side to apical side in MDCK2 harboring human MDR1 cells in absence of Pgp inhibitor GF120918 at 10 to 20 uM after 60 mins by LC-MS/MS method. The conditions noted are these: dog, MDCK-MDR1. The class given is ADME, cell-based, Canis lupus familiaris, MDCK-II. The method in brief: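 MDCKII-hMDR1 monolayer permeability measured with or without Pgp inhibitor GF120918.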

For data set [7], the target named is T2, S-adenosylmethionine decarboxylase proenzyme (Homo sapiens) (UniProt P17707).
T2 sequence (whole entry): T1 sequence (P17707 whole entry)
Briefly: Inhibition of recombinant human N-terminal His6-tagged AdoMetDC expressed in Escherichia coli BL21/DE3 cells at 180 uM at pH 7.2 by RapidFire-MS-based enzyme activity assay.

Data set [8] has as its target T3, S-adenosylmethionine decarboxylase proenzyme (Trypanosoma brucei brucei) (UniProt P50244).
T3 sequence (whole entry): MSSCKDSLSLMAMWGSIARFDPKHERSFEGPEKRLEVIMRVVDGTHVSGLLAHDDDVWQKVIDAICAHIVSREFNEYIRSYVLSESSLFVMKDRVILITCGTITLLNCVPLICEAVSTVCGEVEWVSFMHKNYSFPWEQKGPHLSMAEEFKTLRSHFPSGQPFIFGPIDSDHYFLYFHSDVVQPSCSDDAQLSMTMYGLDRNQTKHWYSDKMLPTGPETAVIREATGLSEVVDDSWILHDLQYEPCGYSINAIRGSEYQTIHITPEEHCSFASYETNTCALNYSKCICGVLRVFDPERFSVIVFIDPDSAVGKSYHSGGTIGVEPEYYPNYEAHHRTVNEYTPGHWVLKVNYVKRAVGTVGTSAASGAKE
Kind of data set: Inhibition of AdoMetDC in bloodstream form Trypanosoma brucei brucei Lister 427 assessed as increase in prozyme level at 1.5 times EC50 after 24 hrs by Western blot method. (In general: A western blot detects proteins with antibodies after separation by electrophoresis.)

The nature of data set [9]: Competitive inhibition of recombinant Trypanosoma brucei N-terminal His6-tagged AdoMetDC/prozyme hetrodimer expressed in Escherichia coli BL21/DE3 cells using S-adenosyl-L-methionine as substrate preincubated for 30 mins followed by substrate addition measured every 5 mins by double-reciprocal Lineweaver-Burk plot analysis.
For data set [10], the system named is Trypanosoma brucei. Kind of data set: Ratio of IC50 for recombinant Trypanosoma brucei N-terminal His6-tagged AdoMetDC/prozyme hetrodimer expressed in Escherichia coli BL21/DE3 cells at pH 7.7 to IC50 for recombinant Trypanosoma brucei N-terminal His6-tagged AdoMetDC/prozyme hetrodimer expressed in Escherichia coli BL21/DE3 cells at pH 6.8.
Data set [11] can be described thus: Inhibition of recombinant Trypanosoma brucei N-terminal His6-tagged AdoMetDC/prozyme hetrodimer expressed in Escherichia coli BL21/DE3 cells at pH 7.7 by RapidFire-MS-based enzyme activity assay.
Data set [12] can be described thus: Inhibition of recombinant Trypanosoma brucei N-terminal His6-tagged AdoMetDC/prozyme hetrodimer expressed in Escherichia coli BL21/DE3 cells at pH 6.8 by RapidFire-MS-based enzyme activity assay.
Data set [13] relates to Liver. Kind of data set: Metabolic stability in CD-1 mouse pooled liver microsomes at 1 uM in presence of NADPH measured up to 30 mins by LC-MS/MS method. The class given is ADME, microsome. The conditions noted are these: 0.5 h.

Active and inactive are the calls of the source. The rule behind the calls is not given here.

The term IC50 denotes the concentration at which inhibition is half-maximal. A word on the inhibition: it is the drop in the measured response relative to a control, in per cent. By Papp B→A is commonly meant the apparent permeability from the basolateral to the apical side of a cell layer. What is called Ki is a dissociation constant, usually derived from enzyme kinetics or from competition with a known ligand.

For `Cc1cc(Nc2cc(Cl)cc(Cl)c2O)nc(N)n1`, the 50% inhibitory concentration (IC50) in data set [1] is 37 µM; in data set [3], greater than 180 µM. The Activity in data set [2] was 26%.
On to `Cc1cc(Nc2cc(Cl)cc(Cl)c2)nc(N)n1`, for which the IC50 in [1] is 3.7 µM; in data set [11] it was 30 µM; in [12], 0.5 µM. Also, the inhibition entry in data set [4] and in [8] was “Active” throughout. The Stability entry in data set [5] and in data set [13] was “Unstable” in each case. In addition, in data set [6], the apparent permeability from basolateral to apical (Papp B→A) at 1 h, up to 20 µM is 13.5 ×10⁻⁶ cm/s. Besides, the inhibition in data set [7] worked out at 27%. In data set [9], the Ki was 2.6 µM. Besides, the Ratio IC50 in data set [10] amounted to 60.

The values are drawn from ChEMBL document CHEMBL4033778, “Species-Selective Pyrimidineamine Inhibitors of Trypanosoma brucei S-Adenosylmethionine Decarboxylase” (J Med Chem, 2018).
